Screening data: PubChem, several laboratories
Hits are enriched below; roughly 2.5% of the tested compounds scored in any of these assays.
PfGluPho inh – PfG6PD (Plasmodium falciparum) enzyme inhibition; inhibition, % at 20 µM; AID 504690; 350,000 tested, 0.78% active; PfGluPho enzyme, NADPH resazurin-diaphorase fluorescence;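 active means inhibition reaching at least a set limit at 20 µM in the primary screen, cut at about 59% in these data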;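 further: 0% = DMSO wells with substrate and 100% = DMSO wells lacking glucose-6-phosphate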
EP2 modulator – modulates human prostaglandin E2 receptor EP2 signaling. P43116. induction, % at 25 µM. EP2-expressing cells, cAMP HTRF FRET, PGE2 co-stimulation. 260,000 tested, 0.83% active;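 active means compounds whose cAMP rise, as percent of the full-agonist control response, exceeds 60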;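 further: rat C6 glioma line stably carrying human EP2 under a CMV promoter; the protocol text gives 20 µM as final concentration; 100% = response of wells given 1 µM PGE2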
Target sequence (P43116 whole entry, looked up): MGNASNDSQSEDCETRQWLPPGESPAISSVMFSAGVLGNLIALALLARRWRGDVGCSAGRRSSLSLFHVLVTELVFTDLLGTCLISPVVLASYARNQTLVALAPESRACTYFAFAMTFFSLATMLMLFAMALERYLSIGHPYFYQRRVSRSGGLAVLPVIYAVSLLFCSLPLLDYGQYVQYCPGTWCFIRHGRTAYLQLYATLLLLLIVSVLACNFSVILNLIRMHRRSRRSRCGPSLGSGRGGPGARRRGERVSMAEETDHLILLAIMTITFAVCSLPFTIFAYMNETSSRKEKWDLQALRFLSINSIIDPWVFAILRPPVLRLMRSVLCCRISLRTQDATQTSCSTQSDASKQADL
PHOSPHO1 inh – PHOSPHO1 (human) inhibition; Q8TCT1; recombinant PHOSPHO1, absorbance phosphatase assay; inhibition, % at 13.3 µM; 290,000 tested, 1.1% active; AID 1565; in the data active means inhibition above about 60%
Target sequence (Q8TCT1 whole entry, looked up): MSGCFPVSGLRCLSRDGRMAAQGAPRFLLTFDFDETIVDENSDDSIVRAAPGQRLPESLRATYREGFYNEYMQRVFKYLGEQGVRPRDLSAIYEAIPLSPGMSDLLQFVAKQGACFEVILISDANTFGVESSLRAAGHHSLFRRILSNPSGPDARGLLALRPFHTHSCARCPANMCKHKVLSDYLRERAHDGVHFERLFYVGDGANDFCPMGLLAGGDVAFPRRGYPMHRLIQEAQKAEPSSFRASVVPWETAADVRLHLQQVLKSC
PGE2 EP2 inh – inhibitors of human EP2 prostaglandin E2 receptor; P43116; 260,000 tested, 0.52% active; C6 glioma cells expressing human EP2, cAMP TR-FRET; cells stimulated with saturating PGE2; inhibition, % at 25 µM;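 active means percent inhibition above 40 after rounding to a whole number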;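 further: rat C6 glioma host cells with rolipram phosphodiesterase inhibitor present; the protocol text gives 20 µM as final concentration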
HKDC1 inh – inhibitors of human hexokinase HKDC1; recombinant HKDC1, G6PDH/diaphorase resazurin coupled fluorescence; inhibition, % at 20 µM; 340,000 tested, 0.16% active; Q2TB90; AID 493160;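 active means inhibition above about 35% when tested at 20 µM, limit read from the data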;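 further: plate controls were DMSO wells with enzyme for no effect and DMSO wells lacking enzyme for full effect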
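Material: recombinant HKDC1 hexokinase; Amount: HKDC1 at 5 µg/mL; Medium: Tris pH 8.0 buffer with MgCl2, Tween-20, BSA, BME; Schedule: 90 min reaction incubation at room temperature, dark; Technique: coupled resazurin fluorescence, excitation 525 nm, emission 613 nm.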
TbHK1 inh – blocks Trypanosoma brucei hexokinase 1 activity | inhibition, % at 10 µM | recombinant TbHK1, G6PDH-coupled NADH A340 | AID 1430 | 220,000 tested, 0.11% active;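 active means inhibition of 50% or more in the single-dose primary screen; inactive means inhibition below 50%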
* hit, by the source's call; . = not tested or not shown; ! = repeats disagree.

SMILES	PfGluPho inh	EP2 modulator	PHOSPHO1 inh	PGE2 EP2 inh	HKDC1 inh	TbHK1 inh
Cc1cccc(N2CC(C(=O)OCC(=O)c3ccc(OC(=O)c4cccs4)cc3)CC2=O)c1C (stereo not drawn)	12	-21	-2	120*	7	1
O=c1cc(-c2ccccc2Cl)oc2c(NS(=O)(=O)c3cc(Cl)cc(Cl)c3O)ccc(O)c12	-19	8	4	45*	13	4
Cn1nccc1C(=O)N1CCCC(N2CCN(Cc3ccc4c(c3)OCO4)CC2)C1 (stereo not drawn)	-16	.	61*	.	3	.
CC(C)/C=N/Nc1nc2c(c(=O)n(C)c(=O)n2C)n1C	0	-7	-4	5	2	-6
CCn1ncc(Br)c1C(=O)Nc1ccccc1OC	1	63*	-10	7	11	5
N#CC(C#N)=C1C=CC=CN1/C(=C\c1ccco1)C(=O)c1ccc(Br)cc1	59*	-2	9	49*	20	-13
COc1ccc(OC)c(S(=O)(=O)N2CCC(C(=O)Nc3ccccc3C)CC2)c1	.	-3	.	7	.	.
COc1ccc(-c2oc(=O)n(C)c2-c2ccc(OC)cc2)cc1	-8	.	61*	.	1	.
COc1cc(/C=C2\SC(=Nc3ccccc3)NC2=O)cc(Cl)c1O	12	.	9	.	14	.
Cc1[nH]c2ccc(C(=O)N3CCn4c(CO)nnc4C3)cc2c1C	.	17	.	.	.	.
O=S(=O)(NCc1csc(-c2cccnc2)n1)c1ccc(Br)cc1	31	.	80*	.	0	.
COc1ccc2cc(C#N)c(SCC(=O)N3CCCC(C)C3)nc2c1 (stereo not drawn)	.	-23	.	5	.	.
O=C(CN1Cc2ccccc2C1=O)N1CCC(n2nnc(-c3ccccc3)n2)CC1	.	-23	.	.	.	.
CCOC(=O)c1cnc(SC)nc1Nc1cccc2ccccc12	13	62*	-14	6	-1	-8
COc1ccc(N=c2oc3ccccc3cc2C(=O)NCc2ccco2)cc1	.	78*	.	11	.	.
CCOC(=O)c1c(NC(=O)c2ccccc2)sc2c1CCc1ccccc1-2	58	53	-8	6	-3	2
CCc1nn(CC(=O)NCCCN2CCCC(C)C2)c(=O)c2cc3ccsc3n12 (stereo not drawn)	.	-40	.	.	.	.
C[C@@H]1C[C@H](C)CN(S(=O)(=O)c2cc(Cl)c(Oc3ccc([N+](=O)[O-])cc3Cl)c(Cl)c2)C1	.	13	.	44*	.	.
Fc1ccc(NC(=S)NN=C2CCCCCC2)cc1	21	-7	100*	8	-23	12
COc1ccc(S(=O)(=O)N2c3ccccc3OCC2C)cc1 (stereo not drawn)	-8	15	-5	7	-6	3
COc1ccc(CN2C[C@@H]3CCCN3C[C@@H]2Cc2ccccc2)cc1O	.	-18	.	9	.	.
CCOC(=O)/C(=N\Nc1ccc(OC)cc1)c1csc(Nc2ccccc2)n1	19	-1	90*	-2	-6	-9
O=C(CSc1nnc(-c2ccc(O)cc2)o1)N1c2ccccc2Sc2ccccc21	.	-73	.	12	.	.
Cc1cccnc1NC(=O)CCC(=O)O	.	1	.	20	.	.
C=CCn1c(SCC(=O)c2cc(C)n(Cc3cccs3)c2C)nnc1-c1ccncc1	20	17	-57	10	-3	-1
SMILES	PfGluPho inh	EP2 modulator	PHOSPHO1 inh	PGE2 EP2 inh	HKDC1 inh	TbHK1 inh
Cc1cccc(Oc2ccccc2NC(=O)c2cnccn2)c1	1	61*	7	13	-4	0
COC(=O)c1ccc(CSc2nnc3n(Cc4ccccc4OC)c(=O)c4ccccc4n23)o1	24	-34	73*	5	8	.
O=C(Nc1ccc(Cl)cc1)c1cccc(S(=O)(=O)Nc2ccccn2)c1	-25	.	18	.	-2	.
CCCSC1=N/C(=C/c2ccsc2)C(=O)N1c1ccccc1	1	63*	6	9	-2	2
Cc1ccc(Oc2nc3ccccc3n3cccc23)cc1	18	60	10	9	0	-2
CC(=O)c1sc2nsc(SCCN3CCCCC3)c2c1N	43	-33	70*	9	-2	-24
CC1CCN(C(=O)Cn2ncn3c(cc4ccsc43)c2=O)CC1	.	-2	.	.	.	.
S=c1[nH]nc(CSCc2ccccc2Cl)n1-c1ccccc1	8	7	105*	14	6	3
S=c1[nH]nc(-c2cnccn2)n1-c1ccccc1	33	7	-27	5	-3	-20
COc1cccc(/C=N/NC(=O)c2cc3cc([N+](=O)[O-])ccc3s2)c1O	-14	-54	83*	5	25	-12
COc1ccccc1Nc1ncc(-c2cccs2)s1	24	5	82*	17	-6	-6
O=C(COC(=O)c1cnccn1)Nc1ccccc1-c1ccccc1	13	.	.	.	-5	.
Clc1cccc(-c2nnc(SCc3nc4ccccc4[nH]3)n2Cc2ccco2)c1	-6	1	77*	7	-1	9
COc1ccc(-n2c(SCC(=O)C(C)(C)C)nc3c(sc(=S)n3-c3ccccc3)c2=O)c(OC)c1	78*	.	42	.	-14	.
Cc1cc(C(=O)CSc2nnc(-c3ccc(F)cc3)o2)c(C)n1CC1CCCO1 (stereo not drawn)	44	-34	100*	6	5	-9
CCOc1ccc(OCCn2c(=S)[nH]c3ccccc32)cc1	47	32	-11	15	3	.
COc1ccc(S(=O)(=O)N2CCOCC2)cc1NC(=O)CSc1n[nH]c(C(C)C)n1	11	-7	63*	5	-5	-4
N=C(N)c1ccc(-c2ccc(-c3ccc(C(=N)N)cc3)o2)cc1	.	-11	.	52*	.	.
Cc1coc2c1C(=O)C(=O)c1c-2ccc2c1CCCC2(C)C	17	-13	0	15	22	4
CS(=O)(=O)N(CC(=O)NCc1cccnc1)Cc1ccc(Cl)cc1	7	12	10	4	-12	1
CCOc1ccc2c(c1)[nH]c(=S)n2C	41	-15	79*	5	-3	-4
Cc1ncc(-c2ccncc2)c(C2CCCN(C(=O)c3nsc(Cl)c3Cl)C2)n1 (stereo not drawn)	.	-20	.	.	.	.
CCN1/C(=C/c2ccc3cc(C)ccc3[n+]2CC)Sc2cc(C)c(C)cc21	31	-54	1	76*	-5	13
CCOc1ccc(NC2=CC(=O)C(=O)c3ccccc32)cc1	29	.	.	.	22	.
CCN1/C(=C/c2ccc3cc(C)ccc3[n+]2CC)Sc2ccccc21	-11	-71	-36	55*	-27	-4
CCC(C)(C)n1nnnc1C(c1ccccc1F)N1CCN(c2ccc(OC)cc2)CC1 (stereo not drawn)	.	25	.	11	.	.
Cn1c(=O)c2nc(NCc3ccccc3)cnc2n(C)c1=O	16	65*	-4	.	-5	5
